# FXIa inh 1536: blocks human coagulation factor XIa protease activity; purified FXIa, Boc-Glu-Ala-Arg-AMC fluorogenic substrate; P03951; 220,000 compounds, 0.14% hits; inhibition, % at 5 µM; AID 798;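 active = inhibition of at least 40%; inactive = inhibition below 40%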;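 also: fluorescence of freed AMC excited at 355 nm; 0% = enzyme without compound and 100% = no enzyme blank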
# Target sequence (P03951 19-387 limits assumed): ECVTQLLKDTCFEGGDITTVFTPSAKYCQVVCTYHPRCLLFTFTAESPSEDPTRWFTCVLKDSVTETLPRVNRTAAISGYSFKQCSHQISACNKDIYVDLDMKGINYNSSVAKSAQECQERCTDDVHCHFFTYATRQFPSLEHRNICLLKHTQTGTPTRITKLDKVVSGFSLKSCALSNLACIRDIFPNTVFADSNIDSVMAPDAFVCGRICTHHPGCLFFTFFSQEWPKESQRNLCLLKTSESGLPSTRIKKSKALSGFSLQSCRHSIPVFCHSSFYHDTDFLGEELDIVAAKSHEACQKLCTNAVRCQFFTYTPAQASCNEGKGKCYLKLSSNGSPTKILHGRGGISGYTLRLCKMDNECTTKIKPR
# Target sequence (P03951 388-625 limits assumed): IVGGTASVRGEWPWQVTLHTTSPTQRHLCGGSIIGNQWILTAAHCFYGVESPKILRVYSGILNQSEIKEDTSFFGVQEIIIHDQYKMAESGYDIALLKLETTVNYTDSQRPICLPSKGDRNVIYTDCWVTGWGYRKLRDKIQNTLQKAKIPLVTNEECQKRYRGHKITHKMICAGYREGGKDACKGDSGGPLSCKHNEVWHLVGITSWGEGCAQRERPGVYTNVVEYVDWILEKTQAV
# FXIIa inh: blocks human coagulation factor XIIa protease activity; inhibition, % at 5 µM; P00748; 220,000 compounds, 0.3% hits; purified FXIIa, Boc-QGR-AMC fluorogenic substrate, 2 h; AID 800; in the data active = inhibition above about 40%;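 also: 0% = enzyme with no compound and 100% = blank without enzyme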
# Thrombin inh: thrombin (human) inhibition | P00734 | alpha-thrombin, Boc-VPR-AMC fluorogenic substrate cleavage | inhibition, % at 5 µM | 220,000 compounds, 0.26% hits | AID 1046;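 active = inhibition at or above 40%; inactive = inhibition below 40%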;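 also: 0% = enzyme with no compound and 100% = wells without enzyme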
#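 Test system: human alpha-thrombin protein / Dosing: one concentration per compound, 5 µM, with 0.2% DMSO / Medium: pH 7.5 Tris-saline with Tween 20 / Benchmarks: no-compound enzyme wells and no-enzyme blanks / Read-out basis: percent inhibition of thrombin substrate cleavage / Timing: reaction at room temperature / Measured by: fluorescence, ex 355 nm, em 460 nm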
# KLK5 inh: inhibitors of human kallikrein 5; Q9Y337; recombinant hK5, fluorogenic AMC substrate cleavage; inhibition, % at 5 µM; 210,000 compounds, 0.59% hits;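 active = inhibition of 40% or more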;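 also: 0% = enzyme controls without compound and 100% = no-enzyme blanks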
# The depositor's hits bear a star; . = not tested or not shown. A selection: hits, their analogues and other compounds. The true share with any hit is near 1%.
SMILES,FXIa inh 1536,FXIIa inh,Thrombin inh,KLK5 inh
C=CCn1c(O)c(N=NC(=S)Nc2ccccc2F)c2ccccc21,3,11,-8,-17
Cc1cc(C)cc(C(=O)N2CCC(C(N)=O)CC2)c1,7,30,-5,13
COc1cc(NC(=O)CN(C)S(=O)(=O)c2ccc3c(c2)CCC(=O)N3)cc(OC)c1,-8,-1,-6,49*
O=C1NCC(COCc2ccco2)O1 (stereo not given),8,17,103*,32
O=C1CN(C(=O)COc2ccc(F)cc2Cl)c2ccccc2N1,-4,12,14,54*
CC(=O)NC(=S)Nc1cc(C(F)(F)F)ccc1N1CCOCC1,6,7,-1,-8
CSc1ccc(NC(=O)Nc2ccc(C(=O)NCC(=O)O)cc2)cc1,-2,2,-8,64*
CCOc1ccc(NC(=O)CS(=O)(=O)c2cn(CC)c3ccccc23)cc1,11,14,2,-1
O=C(O)COc1ccccc1/C=N/NC(=O)c1cc2ccccc2cc1O,22,7,-2,-7
O=C(C[n+]1cnn(CC(=O)c2ccc(Cl)cc2Cl)c1)c1ccc([N+](=O)[O-])cc1,4,7,51*,0
COc1ccc(-c2cc(C(=O)Nc3c(C)nn(Cc4ccccc4)c3C)no2)cc1,0,12,2,-4
COc1ccc(-n2c(SCC(=O)Nc3cc(C)on3)nc3c(c2=O)SCC3)cc1,12,18,22,102*
COc1ccc(C2=[N+](C)CCn3cccc32)c(OC)c1,5,69*,25,35
Nc1nc2ccccc2n1C(=O)c1ccco1,5,-3,44*,41*
O=C(CCN1CCOCC1)Nc1c(-c2ccccc2)c2cc(Br)ccc2[nH]c1=O,0,7,-1,-3
CCOC(=O)c1sc(NC(C)=O)nc1C,2,14,-3,-2
CC1=CC(c2ccc(Cl)cc2)n2nc(N3C(=O)CCC3=O)nc2N1 (stereo not given),-5,3,6,-15
O=C(OCC(=O)c1ccc(Cl)s1)c1ccc2ccccc2n1,14,43*,33,22
CCOC(=O)N1CCC(N2CCCC(CO)(Cc3cccc(Cl)c3)C2)CC1 (stereo not given),-5,3,-2,.
Fc1ccc2[nH]c3c(c2c1)CN(C(=S)NCc1ccccc1)CC3,12,11,0,-2
O=[N+]([O-])c1cccc(-c2nnc(C3CC3)o2)c1,5,1,-5,6
CC1(C)CC(=O)CC(=NCC(=O)O)C1,-7,-2,0,128*
Clc1ccc(Cn2ncc3c(N4CCCCC4)ncnc32)cc1,7,10,-1,-4
C=CCn1c(SCc2ccc(OC)cc2)nnc1-c1cccnc1,3,8,22,50*
O=C(NCCCCNC(=O)C1CCCC1)C1CCCC1,-14,6,4,-23
SMILES,FXIa inh 1536,FXIIa inh,Thrombin inh,KLK5 inh
CCOc1cc(C2NC(=O)NC(O)(C(F)(F)F)C2C(=O)c2ccc(OC)cc2)ccc1O (stereo not given),5,-8,0,-10
NNC(=O)COc1ccc(C(F)(F)F)cc1,-10,7,-4,-4
COc1ccc(N(CC(=O)NCc2ccc(Cl)cc2)S(=O)(=O)c2ccccc2[N+](=O)[O-])c(OC)c1,102*,37,16,23
CC(C)OCCCn1c(=S)[nH]c2cc3c(cc2c1=O)OCO3,19,21,44*,45*
CCOC(=O)c1cccc(NC(=O)CSc2nnc(-c3ccoc3C)n2CCOC)c1,22,48*,15,32
COCCn1c(N)c(N(Cc2ccccc2)C(=O)C2CCCC2)c(=O)[nH]c1=O,2,8,-13,4
CCOCCCNC(=S)N1CCC(NC(=O)C23CC4CC(CC(C4)C2)C3)CC1,-2,14,1,3
C[n+]1nc(Nc2cccc(F)c2)sc1-c1ccc(C(=O)O)cc1,5,10,5,6
O=C(c1cc2ccccc2[nH]1)N1CCOCC1,9,18,48*,29
Clc1ccc(Oc2ncnc3oc(-c4ccccc4)cc23)cc1,18,33,3,-4
O=[N+]([O-])c1ccc2c(c1)c1ccccc1n2CCO,24,50*,39,23
Cc1[nH]nc2c1C(c1cc(Br)cs1)C(C#N)=C(N)O2 (stereo not given),-5,17,7,8
CCOC(=O)C(=O)Nc1nc(-c2ccccc2)c(-c2ccccc2)o1,0,-1,-7,-4
Cc1ccccc1C(=O)Nc1nnc(CC(=O)N/N=C/c2ccncc2)s1,2,6,-3,0
Cn1cc(C(=O)NCc2cccnc2)c(=O)c2cc(S(=O)(=O)N3CCCCCC3)ccc21,0,11,12,2
CCCOC(=O)CC1C(=O)NCCN1C(=O)OC(C)(C)C (stereo not given),1,4,-11,-2
CC(=O)Nc1cccc(C(=O)/C=C/c2ccc(C)cc2)c1,10,32,17,61*
Cc1occc1-c1nnc(SCC(=O)Nc2ccccc2)n1CCc1ccccc1,2,5,6,-29
Cc1ccc(C)c(CSc2ccc3nnc(-c4ccccn4)n3n2)c1,0,3,-5,-8
CCc1nc2ccccc2c(C(=O)OCC(=O)C(C)(C)C)c1C,29,27,47*,32
O=C(c1cc2cc(Br)ccc2o1)N1CCCC1,37,.,57*,18
CCOC(=O)CC1C(=O)NCCN1C(=O)c1c(F)cccc1F (stereo not given),-23,10,-2,11
CCn1cc(C(=O)NCc2ccco2)c(=O)c2cc(S(=O)(=O)N3CCC(C)CC3)ccc21,3,23,8,-3
C=CCSc1nc(-c2ccc(OC)cc2)c(C#N)c(=O)n1CC=C,-3,3,-4,-2
CN1CCN(Cc2cc(=O)oc3cc4c(cc23)CCC4)CC1,0,5,-2,-3
SMILES,FXIa inh 1536,FXIIa inh,Thrombin inh,KLK5 inh
O=C(O)CSc1ncnc2c1oc1ccccc12,2,12,2,6
COc1cc(-c2nnco2)cc(OC)c1OC,34,47*,-2,38
CCOC(=O)c1sc2cc([N+](=O)[O-])cc(SCC(=O)OC)c2c1N,11,31,29,68*
O=C(CCS(=O)(=O)c1cccc2nonc12)NC1CCCCCC1,18,11,-6,-19
CC(=O)Nc1ccc(NC(=O)CSc2ncnn2-c2ccccc2)cc1,1,43*,2,-3
CCOC(=O)CCCNC(=O)CCNC(=O)c1ccc(OCC(C)C)cc1,1,7,0,2
CC(=O)Nc1ccc(S(=O)(=O)Nc2nc3ccc([N+](=O)[O-])cc3s2)cc1,-2,8,-13,5
COc1ccc(C(=O)NC(=S)N2CCCCC2)cc1,17,33,19,44*
O=C(O)c1cc([N+](=O)[O-])ccc1NCCc1ccccc1,4,7,-2,1
